What was measured:
[1] = biological target: T1, Adenosine receptor A1 (Homo sapiens) (UniProt P30542); experiment: Percent change in cAMP content of CHO (Chinese hamster ovary) cells expressing human Adenosine A1 receptor at 10 uM; assay type: functional, cell-based
T1 sequence (whole entry): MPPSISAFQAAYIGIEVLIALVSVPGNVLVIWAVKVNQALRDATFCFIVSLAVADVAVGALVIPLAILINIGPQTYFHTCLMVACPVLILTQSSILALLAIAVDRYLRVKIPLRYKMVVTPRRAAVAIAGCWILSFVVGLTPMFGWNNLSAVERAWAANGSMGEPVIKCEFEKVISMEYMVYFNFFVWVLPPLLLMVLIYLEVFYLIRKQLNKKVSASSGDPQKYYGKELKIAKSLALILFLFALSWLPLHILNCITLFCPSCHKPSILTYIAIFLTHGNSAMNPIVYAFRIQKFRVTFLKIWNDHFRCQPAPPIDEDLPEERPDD
Summary of the method: (§1)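 CHO cells stably expressing human A1 receptor (~8000 fmol/mg protein) were grown in Ham's F-12 with 10% FBS and G-418 for 48 h to confluence. HCl (50 mM final) stopped the reaction, and cAMP was measured by radioimmunoassay. Values are % change versus no-compound control, mean ± SEM of six experiments.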

[2] = biological target: T1, Adenosine receptor A1 (Homo sapiens); experiment: Percent change in cAMP content of CHO (Chinese hamster ovary) cells expressing human Adenosine A1 receptor at 0.1 uM; assay type: functional, cell-based; summary of the method: as §1
[3] = biological target: T2, Adenosine receptor A3 (Homo sapiens) (UniProt P0DMS8); experiment: Ability to displace the binding of [3H]-MRE 3008-F20 to the ligand binding site of CHO:hA3 (human Adenosine receptor) at concentration of 10 uM
T2 sequence (whole entry): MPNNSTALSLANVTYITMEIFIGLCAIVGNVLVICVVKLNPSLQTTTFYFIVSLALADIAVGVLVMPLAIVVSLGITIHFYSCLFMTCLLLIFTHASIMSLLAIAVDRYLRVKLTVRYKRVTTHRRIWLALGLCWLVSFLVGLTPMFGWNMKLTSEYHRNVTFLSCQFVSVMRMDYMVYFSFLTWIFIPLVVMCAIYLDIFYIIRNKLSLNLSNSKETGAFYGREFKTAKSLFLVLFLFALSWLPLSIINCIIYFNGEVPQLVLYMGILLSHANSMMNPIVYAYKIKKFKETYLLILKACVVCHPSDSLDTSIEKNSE
Summary of the method: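 Assays used 2 nM [3H]MRE 3008F20 on CHO:hA3 membranes (100 µg protein, ADA-treated) for 150 min at 4 °C, in Tris-HCl with MgCl2 and 1 mM EDTA, pH 7.4, with compound from DMSO (1% final). Bound ligand was separated by filtration. Results are % displacement by 10 µM compound, ±STD, n = 3.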

[4] = biological target: T1, Adenosine receptor A1 (Homo sapiens); experiment: Percent change in cAMP content of CHO (Chinese hamster ovary) cells expressing human Adenosine A1 receptor at 0.01 uM; assay type: functional, cell-based; summary of the method: as §1
[5] = biological target: T1, Adenosine receptor A1 (Homo sapiens); experiment: Dissociation of [3H]CCPA from Adenosine A1 receptor in CHO cells at 10 uM as percent K-1; assay type: cell-based
Summary of the method: (§2)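 [3H]CCPA was bound to ADA-treated CHO:hA1 membranes in 50 mM Tris-HCl pH 7.4 at 25 °C. Dissociation was started by adding R-PIA (1 µM) with test agent (10 µM), and specific binding was measured 2–180 min afterwards. Kinetic fits gave t1/2 and K-1, expressed as % change from control. Values are the mean of three experiments.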

[6] = biological target: T1, Adenosine receptor A1 (Homo sapiens); experiment: Percent change in cAMP content of CHO (Chinese hamster ovary) cells expressing human Adenosine A1 receptor at 1 uM; assay type: functional, cell-based; summary of the method: as §1
[7] = biological target: T1, Adenosine receptor A1 (Homo sapiens); experiment: Dissociation rate of [3H]CCPA from Adenosine A1 receptor expressing CHO cells at 10 uM as percent t1/2; assay type: cell-based; summary of the method: as §2
[8] = biological target: Adenosine receptor A2a (Homo sapiens) (UniProt P29274); experiment: Ability to displace the binding of [3H]-ZM 241385, to the ligand binding site of CHO:hA2A (human Adenosine A2A receptor) at concentration of 10 uM
Sequence of Adenosine receptor A2a (Homo sapiens) (P29274 whole entry): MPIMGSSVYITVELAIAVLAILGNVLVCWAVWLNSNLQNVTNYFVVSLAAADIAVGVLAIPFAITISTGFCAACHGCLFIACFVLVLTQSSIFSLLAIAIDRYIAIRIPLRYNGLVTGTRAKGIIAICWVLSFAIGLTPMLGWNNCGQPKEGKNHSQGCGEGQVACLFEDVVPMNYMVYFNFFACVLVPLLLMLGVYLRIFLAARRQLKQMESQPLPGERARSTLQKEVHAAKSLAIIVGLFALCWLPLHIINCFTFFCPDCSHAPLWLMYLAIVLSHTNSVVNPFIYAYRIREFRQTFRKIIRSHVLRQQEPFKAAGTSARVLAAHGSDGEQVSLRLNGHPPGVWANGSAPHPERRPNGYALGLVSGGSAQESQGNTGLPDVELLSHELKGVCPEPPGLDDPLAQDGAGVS
Summary of the method: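 CHO:hA2A membranes (100 µg protein, ADA-treated) were incubated with 2 nM [3H]ZM 241385 in Tris-HCl with MgCl2, pH 7.4, for 60 min at 4 °C, with compound from DMSO (1% final). Nonspecific binding was taken with 1 µM ZM241385. After filtration, results are % displacement by 10 µM compound, ±STD, n = 3.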

[9] = biological target: T1, Adenosine receptor A1 (Homo sapiens); experiment: Ability to displace the binding of [3H]DPCPX to the ligand binding site of CHO:hA1 (human Adenosine A1 receptor) at concentration of 10 uM
Summary of the method: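 Membranes came from hypotonic lysis of CHO:hA1 cells, a 100 000g pellet and ADA 2 U/mL treatment for 30 min at 37 °C. Membranes (100 µg protein) were incubated with 1 nM [3H]DPCPX in Tris-HCl pH 7.4 for 150 min at 25 °C, with compound added from DMSO (1% final). Nonspecific binding was taken with 1 µM DPCPX, and bound ligand was separated on GF/B filters.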

[10] = biological target: T1, Adenosine receptor A1 (Homo sapiens); experiment: Percent change in cAMP in CHO cells expressing human Adenosine A1 receptor at 1 uM; assay type: functional, cell-based; summary of the method: as §1

Change [1]	Change [2]	inhibition [3]	Change [4]	K-1 decrease [5]	Change [6]	T1/2 increase [7]	inhibition [8]	inhibition [9]	Change [10]	SMILES
-52%	-15%	34.5%	-11%	23%	-22%	29%	-0%	2%	–	Nc1sc2c(c1C(=O)c1cccc3ccccc13)CCCC2
-45%	-3%	18%	-0.6%	46%	–	85%	-0%	-0%	6%	Cc1sc(N)c(C(=O)c2cccc3ccccc23)c1C
-50%	-7%	21%	-1%	30%	-13%	43%	-0%	-0%	–	Cc1sc(N)c(C(=O)c2cccc(C(F)(F)F)c2)c1C
-67%	-4%	48%	-3%	38%	-24%	60%	3%	15.3%	–	Nc1sc2c(c1C(=O)c1ccc(I)c3ccccc13)CCCC2
-44%	3%	30.5%	-11%	27%	-25%	36%	-0%	4.8%	–	Nc1sc2c(c1C(=O)c1ccc(Cl)c3ccccc13)CCCC2
-72%	-10%	48.5%	-6%	30%	-29%	43%	3%	12%	–	Nc1sc2c(c1C(=O)c1ccc(Br)c3ccccc13)CCCC2
-51%	-14%	54%	-19%	29%	-15%	42%	-0%	14.5%	–	Nc1sc2c(c1C(=O)c1ccc3ccccc3c1)CCC2
-75%	-8%	-0%	-6%	29%	-22%	41%	-0%	3.3%	–	Nc1sc2c(c1C(=O)c1ccc(I)c3ccccc13)CCC2
-67%	19%	22%	3%	4%	-14%	4%	-0%	-0%	–	Nc1sc2c(c1C(=O)c1ccc(Br)c3ccccc13)CCC2
-42%	-24%	-0%	-13%	9%	-28%	10%	-0%	3.3%	–	Nc1sc2c(c1C(=O)c1ccc3ccccc3c1)CCCC2
-55%	15%	-0%	-10%	30%	-27%	43%	-0%	-0%	–	Nc1sc2c(c1C(=O)c1ccc(Cl)c3ccccc13)CCC2
-60%	-6%	-0%	-0.6%	-0%	-29%	-0%	-0%	8%	–	Nc1sc2c(c1C(=O)c1cccc3ccccc13)CCC2
-60%	-12%	22%	-11%	–	-18%	–	-0%	2.5%	–	Nc1sc2c(c1C(=O)c1ccc3ccccc3c1)CCN(Cc1ccccc1)C2
